Here are results for 39 compounds from ChEMBL document CHEMBL4513216, “Probing the Open Global Health Chemical Diversity Library for Multistage-Active Starting Points for Next-Generation Antimalarials” (ACS Infect Dis, 2020).

The data set is described as follows: Toxicity liver stage against HepG2, at 10uM. The following applies: human, HepG2-A16-CD81EGFP cells; read-out: INHIBITION
More on the design: test concentration 10 uM, cell line HepG2-A16-CD81EGFP. Format: cell-based. Summed up: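 Uninfected HepG2-A16-CD81EGFP cells, 3 × 10^3 per well, 1536-well, plated on prespotted compound at 10 μM final, parasite-free screening media added to match infected plates; puromycin 10 μM positive, DMSO 0.5% negative; run in parallel with 48 h PbLuc assay at 37 °C, 5% CO2; viability by CellTiter-Glo luminescence, normalized to controls.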
With `F[C@@H]1CN(CC2CC2)C[C@@H]1OCc1nc2ccc(C(F)(F)F)cc2[nH]1`, the cytotoxicity at 10 µM was -6.22%.
For `CCOC(=O)c1nc(CC(=O)Nc2ccc3cc[nH]c3c2)no1`, the cytotoxicity at 10 µM was 7.12%.
As to `CC(C)n1c(=O)c2ccccc2n(CCN2CCCCC2)c1=O`, the cytotoxicity at 10 µM was -16.6%.
In the case of `COc1nn(C)cc1C(=O)NCC(=O)Nc1cccnc1`, the cytotoxicity at 10 µM is -8.75%.
For `O=C(CN1C(=O)CCC1=O)N1Cc2cncnc2C1` the value was -8.33%; for `COCC(=O)N1CC[C@H]2N(C)CC[C@@]2(C(=O)Nc2ccccc2)CC1`, 3.48%.
With `CCOCC(=O)N1CCC(Oc2ccc(Cl)cn2)CC1`, the cytotoxicity at 10 µM was 7.39%.
For `CCCC(=O)N1CCC2(CC1)CC(NC(C)=O)c1ccccc1O2` (centres undefined) the value was 5.08%; for `CC(C)C(NC(=O)C1CC1)c1cc(O)nc(-c2cccnc2)n1` (centres undefined), 5.18%.
As to `Cc1nn(CCC(=O)NC2CCCOC2)c(C)c1C` (centres undefined), the cytotoxicity at 10 µM came to 2.06%.
Then `c1cncc(CN2CCC(c3csc4nccn34)CC2)c1`, with 2.9%; and `CN(Cc1ccc(F)cc1)C(=O)c1ccoc1CN1CCNC(=O)C1`, with -3.57%; and `CN1CCN(C2CCN(Cc3noc(C4CC4)n3)CC2)C1=O`, with 8.54%.
For `CNC(=O)CN(C)S(=O)(=O)c1c(Br)cc2[nH]c(=O)oc2c1Cl` the value was 1.36%.
Then `CN(CC(=O)N(C)C(c1ccc(Cl)cc1)c1cccnc1)C1CC1` (centres undefined), with 10.9%.
For the compound `CC(=O)NCCC(=O)Nc1cccc(N2CCN(CC3CC3)CC2)c1`, the cytotoxicity at 10 µM is -5.62%.
For the compound `Cc1ccc(C(O)CNC(=O)CCCc2ccccn2)o1` (centres undefined), the cytotoxicity at 10 µM was 0.166%.
For `Cc1nnc(NC(=O)NCCCN2CCC(C(N)=O)CC2)s1` the value was 5.61%; for `O=C(Nc1ccc(F)cc1)C1CSCN1` (centres undefined), -2.76%; for `Cc1nc(CN2C(=O)CCC23CCN(Cc2ccco2)CC3)cs1`, -105%.
Turning to `Cc1nc(N2CCCC2)nc2c1CCN(C(=O)c1ccoc1C)CC2`, the cytotoxicity at 10 µM was -111%.
For `Cc1ccc2oc(=O)n(CCC(=O)N3CCCC4(CNC(=O)O4)C3)c2c1` (centres undefined) the value was -6%; for `CN(CCO)C[C@@H]1CN(C(=O)c2cccc(OC(F)F)c2)C[C@@H]1CO`, -0.185%; for `CNC(=O)c1cccnc1N1CCN(Cc2ccccc2)C(CCO)C1` (centres undefined), -6.03%.
Then `C[C@@H]1CN(Cc2ccncc2)C[C@@]1(O)C1CC1`, with -5.08%; and `CCN1CCN(S(=O)(=O)N2CCCCCC2)[C@H]2CS(=O)(=O)C[C@H]21`, with 1.58%.
Consider `CCc1csc(C2CCCN(C(=O)c3ccc(=O)n(CC)n3)C2)n1` (centres undefined), for which the cytotoxicity at 10 µM was -1.52%.
For `Cn1ccc(CN2CCC(OCc3ccccc3)CC2)cc1=O` the value was 0.259%; for `CSc1nccn1-c1cccc(C(=O)NCCCN2CCOCC2)c1`, -4.74%; for `CN1CCCN(C(=O)NCc2csc(Br)c2)CC1`, -5.85%.
Then `O=C(Cc1ccccc1)N1CC[C@H]2[C@@H]1CCC(=O)N2Cc1ccncc1`, with 3.07%.
Regarding `Cc1ccc(N2CCC3(CCC(=O)N3Cc3ccncc3)CC2)nn1`, the cytotoxicity at 10 µM was -110%.
For `Cn1cc(C(=O)N[C@@H]2CN(Cc3cccnc3)[C@@H]3CCCO[C@@H]32)cn1` the value was 1.18%.
Turning to `O=C(N1CCCC1)N1CCC[C@]2(C[C@@H](Oc3ncccc3F)CO2)C1`, the cytotoxicity at 10 µM is -0.269%.
For `CN(C)C(=O)CN1CCc2ncnc(N(C)C)c2CC1` the value was -93.2%.
Then `CN(C)[C@@H]1CCN(C(=O)Cc2ccc(F)cc2)[C@H]1Cc1cnn(C)c1`, with 4.58%; and `O=C(Cc1ccccn1)NCC1OCCc2cn(CC3CC3)nc21` (centres undefined), with 7.51%; and `O=c1occ(CN2CCOCC2)c(O)c1CN1CCOCC1`, with -12.1%.
As to `CC(C)n1c(=O)[nH]c2cn(-c3ccc(F)cc3)c(=O)n21`, the cytotoxicity at 10 µM is -7.74%.
